# Source: PubChem
# An excerpt weighted towards active compounds, which were near 2.6% of everything screened.
# FN deposition inh: fibronectin deposition inhibition. 0.086% of 350,000 active. inhibition, % at 12.6 µM. AH1F fibroblasts, Alexa488-fibronectin deposition fluorescence, overnight;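 active = mean inhibition across replicates of 30% or more, regardless of how many single replicates reach that level; inconclusive = mean under 30% yet at least half of replicates reach 30%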;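 note: positive control wells lacked labelled fibronectin entirely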
#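 Measured by – fluorescence 485/525 nm · System – AH1F fibroblast monolayer, labelled fibronectin deposition · Amount – 10000 cells per well · Buffer or medium – serum-reduced DMEM (2% serum) · Doses – single dose, pinned · Also added – fluorescent fibronectin at 24 nM final · Schedule – 1 h cell attachment, overnight exposure to compound and label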
# rRNA inh HTS: inhibitors of bacterial rRNA selective over humanized ribosomes; E. coli WT GFP vs humanized-ribosome RFP mutants, fluorescence, 24 h; active compounds read low; DMSO median 0, no signal -100; 1.6% of 350,000 active; GFP signal change (wild-type ribosome), % (concentration not given with the values);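 active = significant combined selectivity score with lowered wild-type GFP, culture density cut under 30%, mutant RFP and density less affected; inactive = any of these conditions unmet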
# Env fusion inh: inhibitors of HIV Env-mediated cell fusion; inhibition, % at 12.3 µM; HeLa-JRFL Env/CEM21 cell fusion, luciferase; 1.1% of 360,000 active; AID 651610;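 active = mean replicate inhibition score of at least 50 and every replicate individually at or above 50; inconclusive = only one of the two criteria met; inactive = mean below 50 and not all replicates reaching 50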;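 note: 0% = plate neutral controls and 100% = maraviroc near 300 nM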
# miR122 inh: blocks miR-122 activity in Huh7 sensor cells. Huh7 miR-122 Renilla luciferase sensor, 48 h; neutral wells = 0, positive control = 100. activation (reporter increase), % at 12.5 µM. 0.3% of 340,000 active. AID 602342;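 active = mean replicate activation score at least 90 and every replicate individually at or above 90; inconclusive = only one of the two criteria met; inactive = neither criterion met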;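 note: higher luciferase means less miR-122 activity so hits act as miR-122 inhibitors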
# Vif inh: HIV Vif inhibition; AID 602346; HEK293T cells, Vif self-association by quenched fluorescence, imaging, 24 h; 0.35% of 340,000 active; inhibition, % at 7.49 µM; in the data active = inhibition above about 50%, passing the limit was not always enough; inconclusive = no clear call, values can overlap the other calls; inactive = below about 31%
# S100A4 inh HTS: S100A4-myosin IIA interaction inhibition; P26447; S100A4/TAMRA-MyoIIA peptide fluorescence polarization; inhibition, % at 10.7 µM; 0.14% of 360,000 active; AID 652163;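 active = mean inhibition of at least 70% across replicates, with every replicate also reaching that level; inconclusive = mean inhibition reaches 70% but some replicates fall short; inactive = mean inhibition below 70%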
# Target sequence (P26447 whole entry, looked up): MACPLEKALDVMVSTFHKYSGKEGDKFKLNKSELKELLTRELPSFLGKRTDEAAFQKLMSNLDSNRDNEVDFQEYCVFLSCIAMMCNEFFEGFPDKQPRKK
#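 Test system: S100A4 monomer protein. Medium: HEPES buffer with Ca2+, pH 7.2. Reagent: fluorescent myosin IIA peptide, 5 nM. Compound dosing: single-point compound testing. Timing: 5 min between mix addition and reading. Benchmarks: DMSO neutral and TFP positive wells.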
# * marks the source's active call; other numbers are inactive results; ? = inconclusive; · = not tested or not shown; [ ] = dose if it differs, or a comment.
SMILES,FN deposition inh,rRNA inh HTS,Env fusion inh,miR122 inh,Vif inh,S100A4 inh HTS
COc1ccccc1NC(=O)C(=O)NCC1COc2ccccc2O1 (stereo not given),·,-22.9*,·,·,0.7,-15.5
CC(C)C(c1nnnn1CC1CCCO1)N1CCN(C2CCCC2)CC1 (stereo not given),·,·,·,0.8,57.1*,·
C[C@H](CO)N1C[C@H](C)[C@H](CN(C)Cc2ccncc2)Oc2cc(C3=CCCCC3)ccc2S1(=O)=O,·,-31.0,39.7[16.7 µM],-1.8[16.7 µM],·,5.2
CCOC(=O)C1(Cc2cccc(F)c2)CCN(C(=O)C2CCCO2)CC1 (stereo not given),5.3,12.2,9.4,-4.1,51.4*,-1.4
CN1C(=O)c2cc(NC(=O)NC3CCCC3)ccc2OC[C@@H]2O[C@H](CC(=O)O)CC[C@@H]21,-1.1,3.1,·,10.0[16.7 µM],·,-6.8
O=C(C[C@H]1CC[C@@H]2[C@H](COC[C@@H](O)CN2C(=O)Nc2cc(Cl)cc(Cl)c2)O1)N1CCOCC1,2.2,-33.5*,-8.7[16.7 µM],-5.2[16.7 µM],·,·
Cc1ccc(S(=O)(=O)NCC(=O)N/N=C/c2ccccc2O)cc1,14.7,-30.6*,-8.2,-8.1,·,-5.8
O=C1Nc2ccccc2N=C(c2ccccc2)c2ccccc21,-7.2,-28.0*,-19.2,7.9,-4.3,-0.5
O=[N+]([O-])c1ccccc1NCc1c(O)ccc2ccccc12,4.5,-21.9*,4.9,·,1.7,-4.0
COc1ccc2[nH]c(=O)c(CN(Cc3ccco3)C(c3nnnn3Cc3ccccc3)C(C)C)cc2c1 (stereo not given),4.2,-3.7,54.5*,12.9,5.0,-0.3
O=[N+]([O-])c1ccc(Cl)c(C2Nc3cccc4cccc(c34)N2)c1,-7.1,·,57.6*,-3.0,1.0,·
CCCC(=O)Nc1ccc2c(c1)OC[C@@H](C)N(Cc1ccc(F)cc1)C[C@@H](C)[C@H](OC)CN(C)C2=O,4.0,-3.4,·,·,·,-2.8
CCN(c1ccc(OCC(=O)OCC(=O)c2c(N)n(C)c(=O)n(C)c2=O)cc1)S(=O)(=O)c1ccccc1,·,-15.0*,8.9,0.8,15.2,2.6
S=c1[nH]nc(C2CCCCC2)n1/N=C/c1ccncc1,7.3,17.9,55.7*,·,-2.2,2.4
O=C(N[C@@H]1CC[C@@H](CCNC(=O)c2cnccn2)O[C@H]1CO)c1ccc2c(c1)OCO2,-16.3,-2.4,6.5[16.7 µM],-0.4[16.7 µM],·,-3.0
CC(C)Nc1c(N)c(=O)oc2ccccc12,·,·,·,-3.5,58.7*,·
C=CC(COCc1ccccc1)N(C(=O)OC(C)(C)C)S(=O)(=O)c1ccccc1Br (stereo not given),6.5,1.9,?,8.6,·,2.5
CCOC(=O)CNS(=O)(=O)c1cc(-c2nnc(Nc3ccc4c(c3)OCO4)c3ccccc23)ccc1C,·,·,·,106.4*,·,·
O=[N+]([O-])c1nn(-c2ccc(Cl)cc2)n(O)c1=NCc1cccnc1,1.7,-19.4*,-97.7,-4.4,-2.5,2.1
FC(F)(F)Oc1ccc(NC(=S)Nc2ccccc2N2CCOCC2)cc1,-5.1,-50.6*,-9.5,0.1,3.9,4.2
O=C(O)/C=C/c1ccc(S(=O)(=O)Nc2ccc(OCc3ccccc3)cc2)cc1,11.8,-24.0*,9.9,1.7,-2.2,28.2
Cc1ccc(S(=O)(=O)N2CCC(C)CC2)c([N+](=O)[O-])c1,-8.1,-24.6*,-4.9,5.1,-7.3,17.9
O=C(NCc1ccncc1)C12CC3CC(CC(Cl)(C3)C1)C2,-8.0,2.0,14.1,·,-6.7,-0.2
COC(=O)N1C(=O)[C@](c2ccc(Cl)cc2)(C(C)C)N1C(=O)OC,-0.8,10.3,10.4,-13.2,50.7*,1.3
Cc1ccc(-c2cc(C(F)F)n3ncc(C(=O)Nc4c(C)nn(Cc5c(Cl)cccc5Cl)c4C)c3n2)cc1,-8.8,·,-21.7,2.6,28.3,·
SMILES,FN deposition inh,rRNA inh HTS,Env fusion inh,miR122 inh,Vif inh,S100A4 inh HTS
C[C@H](CO)N1C[C@H](C)[C@H](CN(C)S(=O)(=O)c2cccs2)Oc2c(NC(=O)c3nc4ccccc4s3)cccc2C1=O,12.4,-1.2,9.7[16.7 µM],6.0[16.7 µM],·,-43.3
CN1N=C2c3ccccc3CCCC2C1c1ccc(F)cc1 (stereo not given),-6.2,-40.0*,-20.6,·,4.8,8.5
COc1ccc(OC)c(NC(=O)c2cc3ccccc3cc2OC)c1,1.4,-21.5,-3.0,0.3,50.5*,0.6
Oc1ccc(-c2csc(Nc3ncccn3)n2)c(O)c1,3.8,-10.4,-71.0,1.3,7.7,0.3
CC(C)NC(=O)N(C)C[C@H]1Oc2ncc(-c3cncnc3)cc2C(=O)N([C@H](C)CO)C[C@@H]1C,-5.2,10.6,-2.3[16.7 µM],·,·,·
Cc1ccc(S(=O)(=O)N2CCN(C(=O)c3c(-c4ccccc4)noc3C)CC2)cc1,3.1,10.1,27.2,-4.8,51.9*,?
O=C(O)C(Cc1ccccc1)n1cccc1 (stereo not given),·,·,·,-4.2,4.8,·
C[C@H](CO)N1C[C@H](C)[C@@H](CN(C)C(=O)Nc2ccc3c(c2)OCO3)Oc2c(NC(=O)Cc3cn(C)c4ccccc34)cccc2C1=O,18.9,-6.7,·,·,·,·
Cc1noc(NC(=O)c2cccc(C(F)(F)F)c2)c1Cl,-1.1,-47.9*,-10.0,·,9.0,-8.8
O=c1c(Br)ccc(Br)cc1Br,36.4*,-47.8,25.3,2.8,167.8*,-3.0
CSc1ncnc2c1ncn2CCCN[C@H](C)c1cccc2ccccc12,-6.2,1.6,58.0*,0.0,·,-3.6
N#CC1=C(N)NC(SCc2ccccc2)=C(C#N)C12CCCCC2,5.8,·,7.4,17.4,-0.7,·
CCC(=O)N1CC2(CCN(C(=O)c3cccnc3)CC2)c2c([nH]c3cc(OC)ccc23)[C@H]1CO,·,-1.1,·,·,·,-5.3
COc1ccc(N(CC(=O)NCc2ccco2)S(=O)(=O)c2ccc(C)cc2)cc1OC,12.4,7.8,3.5,·,16.7,-3.8
CCOc1ccc(NC(=S)N2CCC(C(=O)c3ccc(OC)cc3)CC2)cc1,-5.9,-13.5*,-2.3,3.1,-7.4,1.8
O=C(CCN1CCCCC1)NCC[C@@H]1CC[C@@H](NC(=O)C2CCOCC2)[C@H](CO)O1,6.6,1.7,9.4[16.7 µM],·,·,-2.3
CC(C)NC(=O)Nc1ccc2c(c1)C(=O)N([C@H](C)CO)C[C@@H](C)[C@@H](CN(C)C)OCCCC[C@H](C)O2,5.5,4.6,16.0[16.7 µM],-1.1[16.7 µM],·,·
C[C@@H](NC(=O)C[C@@H]1CC[C@H]2[C@@H](COC[C@H](O)CN2C)O1)c1ccccc1,5.8,3.7,-10.5[16.7 µM],3.7[16.7 µM],·,1.7
CCN1/C(=C/c2ccc3cc(C)ccc3[n+]2C)Sc2ccc3sccc3c21,-3.5,36.0,61.0*,-17.9,·,-19.6
S=C(NCCc1ccccc1)N/N=C/c1ccc(Cl)cc1,18.5,-27.6*,18.2,·,11.8,-2.5
